# Data published in ChEMBL document CHEMBL5058577, “EUbOPEN Chemogenomics Library 2 (Multiplex)” (2022).
# Tested on: U2OS
# Assay: Multiplex assay against U2OS
# Format: toxicity, cell-based
# Conditions: human
# How it was run: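 Imaging took place on a CQ1 microscope at 37°C and 5% CO2 once compound had been added to live cells stained at seeding with Hoechst33342, BioTracker Green Microtubule Cytoskeleton Dye, MitoTracker Red and Annexin V Alexa Fluor 680. CellPathfinder machine-learning gating classed cells as Hoechst high-intensity objects or normal cells, classed normal cells as having healthy, pyknosed or fragmented nuclei, and classed pyknosed cells as mitotic or apoptotic. Tubulin, mitochondrial-mass and membrane-permeability phenotypes are per cents of the healthy-nucleus cells.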
# [1] = 12 h, 1 µM, compound concentration 1 uM, replicate 1
# [2] = 12 h, 1 µM, compound concentration 1 uM, replicate 2
# [3] = 12 h, 10 µM, compound concentration 10 uM, replicate 1
# [4] = 12 h, 10 µM, compound concentration 10 uM, replicate 2
# [5] = 24 h, 1 µM, compound concentration 1 uM, replicate 1
# [6] = 24 h, 1 µM, compound concentration 1 uM, replicate 2
# [7] = 24 h, 10 µM, compound concentration 10 uM, replicate 1
# [8] = 24 h, 10 µM, compound concentration 10 uM, replicate 2
# [9] = 48 h, 1 µM, compound concentration 1 uM, replicate 1
# [10] = 48 h, 1 µM, compound concentration 1 uM, replicate 2
# [11] = 48 h, 10 µM, compound concentration 10 uM, replicate 1
# [12] = 48 h, 10 µM, compound concentration 10 uM, replicate 2
compound,measurement,setting,value
CC(C)c1noc(N2CCC(COc3ccc(-c4ccc(S(C)(=O)=O)cc4)nc3)CC2)n1 [GSK-1292263],Population Apoptotic (%),[1],72%
same,Population Fragmented Nuclei (%),[1],27%
same,Population Healthy Nuclei (%),[1],62%
same,Population Hoechst High Intensity Objects (%),[1],2%
same,Population Membrane Permeable-Phenotype (%),[1],3%
same,Population Mitochondria Different-Phenotype (%),[1],2%
same,Population Mitotic Cells (%),[1],27%
same,Population Normal (%),[1],97%
same,Population Pyknosed Nuclei (%),[1],10%
same,Population Tubulin-Different-Phenotype (%),[1],0%
same,Total Cell Count,[1],177
same,Population Apoptotic (%),[2],100%
same,Population Fragmented Nuclei (%),[2],16%
same,Population Healthy Nuclei (%),[2],77%
same,Population Hoechst High Intensity Objects (%),[2],1%
same,Population Membrane Permeable-Phenotype (%),[2],4%
same,Population Mitochondria Different-Phenotype (%),[2],0%
same,Population Mitotic Cells (%),[2],0%
same,Population Normal (%),[2],98%
same,Population Pyknosed Nuclei (%),[2],5%
same,Population Tubulin-Different-Phenotype (%),[2],2%
same,Total Cell Count,[2],114
same,Population Apoptotic (%),[3],90%
same,Population Fragmented Nuclei (%),[3],31%
same,Population Healthy Nuclei (%),[3],60%
same,Population Hoechst High Intensity Objects (%),[3],2%
same,Population Membrane Permeable-Phenotype (%),[3],10%
same,Population Mitochondria Different-Phenotype (%),[3],6%
same,Population Mitotic Cells (%),[3],10%
same,Population Normal (%),[3],97%
same,Population Pyknosed Nuclei (%),[3],7%
same,Population Tubulin-Different-Phenotype (%),[3],6%
same,Total Cell Count,[3],262
same,Population Apoptotic (%),[4],100%
same,Population Fragmented Nuclei (%),[4],20%
same,Population Healthy Nuclei (%),[4],73%
same,Population Hoechst High Intensity Objects (%),[4],0%
same,Population Mitochondria Different-Phenotype (%),[4],8%
same,Population Mitotic Cells (%),[4],0%
same,Population Normal (%),[4],100%
same,Population Pyknosed Nuclei (%),[4],5%
same,Total Cell Count,[4],134
same,Population Apoptotic (%),[5],63%
same,Population Fragmented Nuclei (%),[5],32%
same,Population Healthy Nuclei (%),[5],57%
same,Population Hoechst High Intensity Objects (%),[5],1%
same,Population Membrane Permeable-Phenotype (%),[5],5%
same,Population Mitochondria Different-Phenotype (%),[5],2%
same,Population Mitotic Cells (%),[5],36%
same,Population Normal (%),[5],98%
same,Population Pyknosed Nuclei (%),[5],9%
same,Population Tubulin-Different-Phenotype (%),[5],3%
same,Total Cell Count,[5],236
same,Population Apoptotic (%),[6],66%
same,Population Fragmented Nuclei (%),[6],15%
same,Population Healthy Nuclei (%),[6],77%
same,Population Hoechst High Intensity Objects (%),[6],0%
same,Population Membrane Permeable-Phenotype (%),[6],2%
same,Population Mitotic Cells (%),[6],33%
same,Population Normal (%),[6],99%
same,Population Pyknosed Nuclei (%),[6],6%
same,Population Tubulin-Different-Phenotype (%),[6],1%
same,Total Cell Count,[6],145
same,Population Apoptotic (%),[7],92%
same,Population Fragmented Nuclei (%),[7],25%
same,Population Healthy Nuclei (%),[7],65%
same,Population Hoechst High Intensity Objects (%),[7],0%
same,Population Membrane Permeable-Phenotype (%),[7],10%
same,Population Mitochondria Different-Phenotype (%),[7],3%
same,Population Mitotic Cells (%),[7],7%
same,Population Normal (%),[7],99%
same,Population Pyknosed Nuclei (%),[7],9%
same,Population Tubulin-Different-Phenotype (%),[7],3%
same,Total Cell Count,[7],284
same,Population Apoptotic (%),[8],66%
same,Population Fragmented Nuclei (%),[8],15%
same,Population Healthy Nuclei (%),[8],75%
same,Population Hoechst High Intensity Objects (%),[8],2%
same,Population Membrane Permeable-Phenotype (%),[8],6%
same,Population Mitochondria Different-Phenotype (%),[8],5%
same,Population Mitotic Cells (%),[8],33%
same,Population Normal (%),[8],97%
same,Population Pyknosed Nuclei (%),[8],8%
same,Population Tubulin-Different-Phenotype (%),[8],2%
same,Total Cell Count,[8],143
same,Population Apoptotic (%),[9],77%
same,Population Fragmented Nuclei (%),[9],23%
same,Population Healthy Nuclei (%),[9],69%
same,Population Hoechst High Intensity Objects (%),[9],2%
same,Population Membrane Permeable-Phenotype (%),[9],3%
same,Population Mitochondria Different-Phenotype (%),[9],3%
same,Population Mitotic Cells (%),[9],22%
same,Population Normal (%),[9],97%
same,Population Pyknosed Nuclei (%),[9],6%
same,Population Tubulin-Different-Phenotype (%),[9],2%
same,Total Cell Count,[9],339
same,Population Apoptotic (%),[10],90%
same,Population Fragmented Nuclei (%),[10],15%
same,Population Healthy Nuclei (%),[10],74%
same,Population Hoechst High Intensity Objects (%),[10],1%
same,Population Membrane Permeable-Phenotype (%),[10],6%
same,Population Mitochondria Different-Phenotype (%),[10],2%
same,Population Mitotic Cells (%),[10],10%
same,Population Normal (%),[10],98%
same,Population Pyknosed Nuclei (%),[10],10%
same,Population Tubulin-Different-Phenotype (%),[10],1%
same,Total Cell Count,[10],201
same,Population Apoptotic (%),[11],87%
same,Population Fragmented Nuclei (%),[11],22%
same,Population Healthy Nuclei (%),[11],68%
same,Population Hoechst High Intensity Objects (%),[11],4%
same,Population Membrane Permeable-Phenotype (%),[11],6%
same,Population Mitochondria Different-Phenotype (%),[11],2%
same,Population Mitotic Cells (%),[11],12%
same,Population Normal (%),[11],95%
same,Population Pyknosed Nuclei (%),[11],9%
same,Population Tubulin-Different-Phenotype (%),[11],2%
same,Total Cell Count,[11],354
same,Population Apoptotic (%),[12],83%
same,Population Fragmented Nuclei (%),[12],12%
same,Population Healthy Nuclei (%),[12],77%
same,Population Hoechst High Intensity Objects (%),[12],1%
same,Population Membrane Permeable-Phenotype (%),[12],5%
same,Population Mitochondria Different-Phenotype (%),[12],4%
same,Population Mitotic Cells (%),[12],16%
same,Population Normal (%),[12],98%
same,Population Tubulin-Different-Phenotype (%),[12],4%
same,Total Cell Count,[12],189
